Measured values published in ChEMBL document CHEMBL1151753, “New benzylureas as a novel series of potent, nonpeptidic vasopressin V2 receptor agonists” (J Med Chem, 2008).
In brackets after ≈: the same amount, converted by molar mass. Activity calls are given as the source filed them. The rule behind the calls is not given here.

How the values were obtained:
Vasopressin V2 receptor [1] = molecular target: T1, Vasopressin V2 receptor (Homo sapiens, UniProt P30518); experiment: Agonist activity at human vasopressin V2 receptor expressed in HEK293 cells assessed as increase in intracellular cAMP level by CRE-luciferase reporter gene assay; format: functional, cell-based
T1 sequence (P30518 whole entry): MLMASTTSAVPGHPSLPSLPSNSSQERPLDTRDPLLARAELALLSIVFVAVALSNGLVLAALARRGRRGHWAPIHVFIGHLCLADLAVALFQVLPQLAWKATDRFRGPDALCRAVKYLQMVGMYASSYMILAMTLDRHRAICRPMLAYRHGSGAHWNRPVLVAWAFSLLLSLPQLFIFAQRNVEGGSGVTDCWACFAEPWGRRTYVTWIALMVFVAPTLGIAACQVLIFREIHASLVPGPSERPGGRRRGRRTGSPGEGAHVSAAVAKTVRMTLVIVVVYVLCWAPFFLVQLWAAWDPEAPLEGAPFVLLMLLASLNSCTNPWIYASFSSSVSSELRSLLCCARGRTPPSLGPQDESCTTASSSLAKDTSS
Outline: (§1)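 HEK293 cells grown to 70-80% confluency, transiently transfected with receptor plus pGL4 CRE-Luc reporter, incubated 24 h at 37 °C/5% CO2, plated at 10000 cells/well, a further 24 h. Compounds in 0.5 log serial dilutions in duplicate, final DMSO 0.1%. Luciferase read by luminescence after 5 h at 37 °C, expressed as % of 100 nM AVP control. 4-parameter logistic fit gave EC50, reported as geometric mean ± SD.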

Rattus norvegicus [2] = experiment: Antidiuretic effect in Long-Evans Brattleboro rat model assessed as inhibition of urine production at 1 mg/kg, po after 1 hr relative to control; format: functional
Outline: (§2)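 Brattleboro rats (Long-Evans hooded strain lacking circulating AVP, diabetes insipidus model) dosed orally in carboxymethyl cellulose. Voided urine collected and measured over 1 h periods and compared with vehicle-treated animals. At least six animals per group, data as means.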

Vasopressin V2 receptor [3] = molecular target: Vasopressin V2 receptor (Rattus norvegicus, UniProt Q00788); experiment: Agonist activity at rat vasopressin V2 receptor expressed in HEK293 cells assessed as increase in intracellular cAMP level by CRE-luciferase reporter gene assay; format: functional, cell-based; outline: as §1
Sequence of Vasopressin V2 receptor (Rattus norvegicus, UniProt Q00788) (Q00788 whole entry): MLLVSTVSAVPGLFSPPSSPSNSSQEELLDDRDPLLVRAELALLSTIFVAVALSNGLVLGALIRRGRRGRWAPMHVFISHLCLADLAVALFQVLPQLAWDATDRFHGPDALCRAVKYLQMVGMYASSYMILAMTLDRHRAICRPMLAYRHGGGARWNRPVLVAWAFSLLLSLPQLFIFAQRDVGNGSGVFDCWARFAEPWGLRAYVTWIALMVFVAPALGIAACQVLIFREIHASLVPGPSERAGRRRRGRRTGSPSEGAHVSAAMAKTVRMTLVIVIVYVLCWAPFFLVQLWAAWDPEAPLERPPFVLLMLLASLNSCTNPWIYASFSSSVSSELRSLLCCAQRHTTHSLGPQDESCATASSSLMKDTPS

Oxytocin receptor = molecular target: T2, Oxytocin receptor (Homo sapiens, UniProt P30559); experiment: Binding affinity to oxytocin receptor
T2 sequence (P30559 whole entry): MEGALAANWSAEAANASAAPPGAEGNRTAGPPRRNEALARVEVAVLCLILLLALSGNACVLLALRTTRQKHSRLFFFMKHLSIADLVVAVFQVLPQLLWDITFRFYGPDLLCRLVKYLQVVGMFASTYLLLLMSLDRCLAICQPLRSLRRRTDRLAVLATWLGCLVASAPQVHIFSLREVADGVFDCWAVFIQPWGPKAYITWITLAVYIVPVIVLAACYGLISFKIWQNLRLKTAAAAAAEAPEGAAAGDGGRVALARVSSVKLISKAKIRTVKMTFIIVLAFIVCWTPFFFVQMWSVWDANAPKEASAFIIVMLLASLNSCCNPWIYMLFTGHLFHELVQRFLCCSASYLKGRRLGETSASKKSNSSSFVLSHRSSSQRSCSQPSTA

[4] = molecular target: Vasopressin V2 receptor (Rattus norvegicus) (UniProt Q00788); experiment: Agonist activity at rat vasopressin V2 receptor expressed in HEK293 cells assessed as increase in intracellular cAMP level by CRE-luciferase reporter gene assay relative to arginine vasopressin
Sequence of Vasopressin V2 receptor (Rattus norvegicus) (Q00788 whole entry, looked up): as the sequence (Q00788 whole entry) above

Rattus norvegicus [5] = experiment: Antidiuretic effect in Long-Evans Brattleboro rat model assessed as inhibition of urine production at 1 mg/kg, po in methylcellulose after 5 hrs; format: functional, organism-based; design: dose 1 mg/kg
Vasopressin V2 receptor [6] = molecular target: T1, Vasopressin V2 receptor; experiment: Binding affinity to human vasopressin V2 receptor expressed in HEK293 cells by radioligand binding assay; format: cell-based
Vasopressin V2 receptor [7] = molecular target: T1, Vasopressin V2 receptor; experiment: Agonist activity at human vasopressin V2 receptor expressed in HEK293 cells assessed as increase in intracellular cAMP level by CRE-luciferase reporter gene assay relative to arginine vasopressin; format: functional, cell-based; outline: as §1
[8] = molecular target: Vasopressin V1a receptor (Homo sapiens) (UniProt P37288); experiment: Agonist activity at human vasopressin V1a receptor upto 10 uM by reporter gene assay; format: functional; outline: as §1
Sequence of Vasopressin V1a receptor (Homo sapiens) (P37288 whole entry, looked up): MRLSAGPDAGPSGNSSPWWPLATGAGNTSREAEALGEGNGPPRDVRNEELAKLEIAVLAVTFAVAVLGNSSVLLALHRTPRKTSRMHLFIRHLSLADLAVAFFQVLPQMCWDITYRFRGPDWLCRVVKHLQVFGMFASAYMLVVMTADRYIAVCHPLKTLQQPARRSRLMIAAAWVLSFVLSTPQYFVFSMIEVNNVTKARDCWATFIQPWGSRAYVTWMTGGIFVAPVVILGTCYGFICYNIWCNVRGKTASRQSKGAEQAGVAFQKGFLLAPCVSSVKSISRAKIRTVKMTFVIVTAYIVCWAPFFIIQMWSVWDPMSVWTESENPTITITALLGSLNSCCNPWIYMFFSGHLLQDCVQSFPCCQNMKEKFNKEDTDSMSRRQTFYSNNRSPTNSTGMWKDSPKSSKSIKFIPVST

[9] = molecular target: T3, Vasopressin V1b receptor (Homo sapiens) (UniProt P47901); experiment: Agonist activity at human vasopressin V1b receptor upto 10 uM by reporter gene assay; format: functional; outline: as §1
T3 sequence (whole entry): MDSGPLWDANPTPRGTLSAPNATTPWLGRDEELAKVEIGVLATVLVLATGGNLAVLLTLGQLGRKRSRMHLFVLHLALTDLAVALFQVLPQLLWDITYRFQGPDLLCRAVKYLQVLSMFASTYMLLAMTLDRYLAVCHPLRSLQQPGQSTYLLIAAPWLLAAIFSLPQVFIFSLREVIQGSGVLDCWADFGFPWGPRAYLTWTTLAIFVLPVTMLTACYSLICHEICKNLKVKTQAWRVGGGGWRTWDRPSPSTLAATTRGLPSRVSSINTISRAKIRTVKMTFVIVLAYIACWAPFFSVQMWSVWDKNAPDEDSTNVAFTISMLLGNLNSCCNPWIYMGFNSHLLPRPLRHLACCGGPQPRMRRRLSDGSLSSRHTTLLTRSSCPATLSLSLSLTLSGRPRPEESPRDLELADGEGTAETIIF

Rattus norvegicus [10] = experiment: Antidiuretic effect in Long-Evans Brattleboro rat model assessed as inhibition of urine production at 3 mg/kg, po after 2 hrs; format: functional, organism-based; design: dose 3 mg/kg; outline: as §2
[11] = Aqueous solubility of the compound; format: physicochemical; conditions: water (aqueous)
Rattus norvegicus [12] = experiment: Antidiuretic effect in Long-Evans Brattleboro rat model assessed as inhibition of urine production at 1 mg/kg, po after 1 to 2 hrs; format: functional, organism-based; design: dose 1 mg/kg; outline: as §2

Compound | EC50 (Vasopressin V2 receptor [1]) | other results
Cc1cc(C(=O)N2CCCCc3ccccc32)ccc1CNC(=O)Nc1ccccc1F | 30 nM | 
COc1cc(CNC(=O)Nc2c(F)cccc2F)ccc1C(=O)N1CCCCc2ccccc21 | 110 nM | 
CCO[C@@H]1C[C@@H](C(=O)N(C)C)N(C(=O)NCc2ccc(C(=O)N3CCCCc4ccccc43)cc2C)C1 | 4.3 nM | inhibition in vivo at 1 mg/kg (Rattus norvegicus [2]): 60%; EC50 (Vasopressin V2 receptor [3]): 15 nM
Cc1cc(C(=O)N2CCCCc3ccccc32)ccc1CNC(=O)N1C[C@H](OCc2ccccc2)C[C@H]1C(=O)N(C)C | 10 nM | 
Cc1cc(C(=O)N2CCCCc3ccccc32)ccc1CNC(=O)NCC(=O)OC(C)(C)C | 120 nM | 
Cc1cc(C(=O)N2CCCC(O)c3ccccc32)ccc1CNC(=O)N1CCC[C@H]1C(=O)N(C)C (stereo partly specified) | 230 nM | 
O=C(NCc1ccc(C(=O)N2CCCCc3ccccc32)c(F)c1)Nc1c(F)cccc1F | 180 nM | 
O=C(NCc1ccc(C(=O)N2CCCCc3ccccc32)cc1)Nc1c(F)cccc1F | 47 nM | Ki (Oxytocin receptor): > 10 µM; Activity [4]: 30%
Cc1cc(C(=O)N2CCCCc3ccccc32)ccc1CNC(=O)N1CCC[C@H]1C(=S)N(C)C | 3.2 nM | 
COC1(OC)C[C@@H](C(=O)N(C)C)N(C(=O)NCc2ccc(C(=O)N3CCCCc4ccccc43)cc2C)C1 | 20 nM | 
Cc1cc(C(=O)N2CCCCc3ccccc32)ccc1CNC(=O)Nc1c(F)cccc1F | 2.1 nM | inhibition in vivo at 1 mg/kg (Rattus norvegicus [2]): 0%; Activity (Rattus norvegicus [5]): inactive; Ki (Oxytocin receptor): > 10 µM; Ki (Vasopressin V2 receptor [6]): 200 nM; EC50 (Vasopressin V2 receptor [3]): 13 nM
COC(=O)[C@@H]1CCCN1C(=O)NCc1ccc(C(=O)N2CCCCc3ccccc32)cc1C | 100 nM | 
Cc1cc(C(=O)N2CCCCc3ccccc32)ccc1CNC(=O)N1CCC[C@H]1C(=O)N(C)C [FEDOVAPAGON] | 24 nM | inhibition in vivo at 1 mg/kg (Rattus norvegicus [2]): 81%; Efficacy (Vasopressin V2 receptor [7]): 100%; Activity [8]: inactive; Activity [9]: inactive; Ki (Oxytocin receptor): > 10 µM; Ki (Vasopressin V2 receptor [6]): 2000 nM; Activity (Rattus norvegicus [10]): Active; EC50 (Vasopressin V2 receptor [3]): 150 nM
COC(=O)CNC(=O)NCc1ccc(C(=O)N2CCCCc3ccccc32)cc1C | 37 nM | 
Cc1cc(C(=O)N2CCCCc3ccccc32)ccc1CNC(=O)N1CCC[C@H]1C(=O)OC(C)C | 950 nM | 
Cc1cc(C(=O)N2CCc3ccccc3-c3ccccc32)ccc1CNC(=O)N1CCC[C@H]1C(=O)N(C)C | 84 nM | 
CCN(CC)C(=O)[C@@H]1CCCN1C(=O)NCc1ccc(C(=O)N2CCCCc3ccccc32)cc1C | 350 nM | 
Cc1cc(C(=O)N2CCCC(F)(F)c3ccccc32)ccc1CNC(=O)N1CCC[C@H]1C(=O)N(C)C | 1700 nM | 
Cc1cc(C(=O)N2CCCCc3ccccc32)ccc1CNC(=O)NCC(N)=O | 210 nM | 
Cc1cc(C(=O)N2CCCCc3ccccc32)ccc1CNC(=O)NCC(=O)N(C)C | 58 nM | inhibition in vivo at 1 mg/kg (Rattus norvegicus [2]): 82%; solubility [11]: 177 µg/mL (≈ 419 µM); Activity (Rattus norvegicus [12]): Active; EC50 (Vasopressin V2 receptor [3]): 50 nM
Cc1cc(C(=O)N2CCCCc3ccccc32)ccc1CNC(=O)NCC(=O)OC(C)C | 140 nM | 
Cc1cc(C(=O)N2CCCCc3ccccc32)ccc1CNC(=O)N1CCC[C@H]1C(=O)O | 680 nM | 
Cc1ccn(-c2ccc(C(=O)N3Cc4cccn4Cc4ccccc43)c(Cl)c2)n1 | < 1 nM | 

Compound | EC50 (Vasopressin V2 receptor [1]) | other results
Cc1cc(C(=O)N2CCCCc3ccccc32)ccc1CNC(=O)N1C[C@H](OC(C)(C)C)C[C@H]1C(=O)N(C)C | 46 nM | 
Cc1cc(C(=O)N2CCCCc3ccccc32)ccc1CNC(=O)N1CC(F)(F)C[C@H]1C(=O)N(C)C | 50 nM | 
CCOC(=O)CNC(=O)NCc1ccc(C(=O)N2CCCCc3ccccc32)cc1C | 140 nM | 
Cc1cc(C(=O)N2Cc3cccn3Cc3ccccc32)ccc1CNC(=O)N1CCC[C@H]1C(=O)N(C)C | 120 nM | 
O=C(NCc1ccc(C(=O)N2CCCCc3ccccc32)c(Cl)c1)Nc1c(F)cccc1F | 40 nM | 
Cc1cc(C(=O)N2CCCCc3ccccc32)ccc1CNC(=O)N1CCC[C@@H]1C(=O)N(C)C | 380 nM | 
Cc1cc(C(=O)N2CCCCc3ccccc32)ccc1CNC(=O)NCC(=O)N1CCCC1 | 100 nM | 
Cc1cc(C(=O)N2CCCCc3ccccc32)ccc1CNC(=O)NCC(=O)Oc1ccccc1 | 820 nM | 
Cc1cc(C(=O)N2CCc3cccn3-c3ccccc32)ccc1CNC(=O)N1CCC[C@H]1C(=O)N(C)C | 140 nM | 
Cc1cc(C(=O)N2CCCCc3ccccc32)ccc1CNC(=O)NCC(=O)OCc1ccccc1 | 730 nM | 
CO[C@@H]1C[C@@H](C(=O)N(C)C)N(C(=O)NCc2ccc(C(=O)N3CCCCc4ccccc43)cc2C)C1 | 4.7 nM | inhibition in vivo at 1 mg/kg (Rattus norvegicus [2]): 84%; EC50 (Vasopressin V2 receptor [3]): 65 nM
Cc1cc(C(=O)N2CCCCc3ccccc32)cc(C)c1CNC(=O)Nc1c(F)cccc1F | 82 nM | 
Cc1cc(C(=O)N2CCCCc3ccccc32)ccc1CNC(=O)NCC(=O)NCc1ccccc1 | 270 nM | 
Cc1cc(C(=O)N2CCCOc3ccccc32)ccc1CNC(=O)N1CCC[C@H]1C(=O)N(C)C | 1000 nM | 
Cc1cc(C(=O)N2CCCCc3ccccc32)ccc1CNC(=O)NCC(=O)N1CCCCC1 | 150 nM | 
Cc1cc(C(=O)N2CCCCc3ccccc32)ccc1CNC(=O)Nc1ccc[nH]c1=O | 140 nM | 
Cc1cc(C(=O)N2CCCCc3ccccc32)ccc1CNC(=O)N1CCC[C@H]1C(=O)OC(C)(C)C | 390 nM | 
CCc1cc(C(=O)N2CCCCc3ccccc32)ccc1CNC(=O)Nc1c(F)cccc1F | 10 nM | 
Cc1cc(C(=O)N2CCCC(C)c3ccccc32)ccc1CNC(=O)N1CCC[C@H]1C(=O)N(C)C (stereo partly specified) | 220 nM | 
Cc1cc(C(=O)N2CCCCc3ccccc32)ccc1CNC(=O)N1C[C@H](O)C[C@H]1C(=O)N(C)C | 2.3 nM | inhibition in vivo at 1 mg/kg (Rattus norvegicus [2]): 68%; EC50 (Vasopressin V2 receptor [3]): 41 nM
Cc1cc(C(=O)N2CCCCc3ccccc32)ccc1CNC(=O)N1CC(=O)C[C@H]1C(=O)N(C)C | 27 nM | 
Cc1cc(C(=O)N2CCCCc3ccccc32)ccc1CNC(=O)NCC(=O)O | 180 nM | 
Cc1cc(C(=O)N2CCCCc3ccccc32)ccc1CNC(=O)Nc1ccccc1 | 130 nM | 
